Laboratory results published in ChEMBL document CHEMBL1149142, “Synthesis, biological activity and molecular modeling of 6-benzylthioinosine analogues as subversive substrates of Toxoplasma gondii adenosine kinase” (2004).

Tests used:
[1] = Effect of compound on percent survival of human fibroblast cells in culture was determined at 25 uM; type: functional; conditions: read-out: Survival
Summary of the method: (§1)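 Uninfected human foreskin fibroblast monolayers (≤30 passages) in RPMI 1640 are attached for at least 24 h at 37 °C in 5% CO2. Compound is added at the same concentrations as in the parasite assay and incubated 48 h. MTT is added for 4 h, formazan is dissolved in DMSO, and absorbance is read at 540 nm; at least triplicates.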

[2] = Effect of compound on percent survival of human fibroblast cells in culture was determined at 5 uM; type: functional; conditions: read-out: Survival; summary of the method: as §1
[3] = Effect of compound on percent survival of human fibroblast cells in culture was determined at 50 uM; type: functional; conditions: read-out: Survival; summary of the method: as §1
[4] = Effect of compound on percent survival of human fibroblast cells in culture was determined at 0 uM; type: functional; summary of the method: as §1
[5] = Effect of compound on percent survival of human fibroblast cells in culture was determined at 10 uM; type: functional; conditions: read-out: Survival; summary of the method: as §1
Toxoplasma gondii [6] = experiment: Effect of compound on percent survival of adenosine kinase deficient strain of Toxoplasma gondii (TgAKe-3) grown in human fibroblast cells at 0 uM; type: functional
Summary of the method: (§2)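 Human foreskin fibroblast monolayers (≤30 passages) in RPMI 1640 are infected with tachyzoites at one parasite per cell in 3% FBS for 1 h, then washed, with FBS kept at 10%. Compound is added in 50% ethanol stock (2.5% ethanol final) and incubated 18 h. Medium is replaced with drug-free [5,6-3H]uracil (2 μCi/mL) for 6 h. TCA-precipitable radioactivity is counted; at least triplicates.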

Toxoplasma gondii [7] = experiment: Effect of compound on percent survival of adenosine kinase deficient strain of Toxoplasma gondii (TgAKe-3) grown in human fibroblast cells at 10 uM; type: functional; summary of the method: as §2
Toxoplasma gondii [8] = experiment: Effect of compound on percent survival of adenosine kinase deficient strain of Toxoplasma gondii (TgAKe-3) grown in human fibroblast cells at 25 uM; type: functional; summary of the method: as §2
Toxoplasma gondii [9] = experiment: Effect of compound on percent survival of adenosine kinase deficient strain of Toxoplasma gondii (TgAKe-3) grown in human fibroblast cells at 5 uM; type: functional; summary of the method: as §2
Toxoplasma gondii [10] = experiment: Effect of compound on percent survival of adenosine kinase deficient strain of Toxoplasma gondii (TgAKe-3) grown in human fibroblast cells at 50 uM; type: functional; summary of the method: as §2
Toxoplasma gondii [11] = experiment: Effect of compound on percent survival of wild type (RH) strain of Toxoplasma gondii grown in human fibroblast cells at 0 uM; type: functional; summary of the method: as §2
Toxoplasma gondii [12] = experiment: Effect of compound on percent survival of wild type (RH) strain of Toxoplasma gondii grown in human fibroblast cells at 10 uM; type: functional; summary of the method: as §2
Toxoplasma gondii [13] = experiment: Effect of compound on percent survival of wild type (RH) strain of Toxoplasma gondii grown in human fibroblast cells at 25 uM; type: functional; summary of the method: as §2
Toxoplasma gondii [14] = experiment: Effect of compound on percent survival of wild type (RH) strain of Toxoplasma gondii grown in human fibroblast cells at 5 uM; type: functional; summary of the method: as §2
Toxoplasma gondii [15] = experiment: Effect of compound on percent survival of wild type (RH) strain of Toxoplasma gondii grown in human fibroblast cells at 50 uM; type: functional; summary of the method: as §2
[16] = substrate: CC(C)(C)c1ccc(CSc2ncnc3c2ncn3[C@@H]2O[C@H](CO)[C@@H](O)[C@H]2O)cc1; experiment: (§3) Binding affinity at Toxoplasma gondii adenosine kinase.
Summary of the method: (§4)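 Purified recombinant T. gondii adenosine kinase was expressed in E. coli BL21(DE3)pLysS and purified on two Q-Sepharose columns. The assay contained 50 mM Tris-Cl pH 7.4, 2.5 mM ATP, 5 mM MgCl2, 5 mM creatine phosphate, creatine kinase and 5 μM [8-14C]adenosine, with varied analogue concentrations. Incubation was at 37 °C, stopped by boiling. [14C]AMP was resolved by TLC. Apparent Ki from Dixon plots was taken as apparent Km.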

[17] = substrate: COC(=O)c1ccc(CSc2ncnc3c2ncn3[C@@H]2O[C@H](CO)[C@@H](O)[C@H]2O)cc1; experiment: as §3; summary of the method: as §4
[18] = substrate: COc1ccc(CSc2ncnc3c2ncn3[C@@H]2O[C@H](CO)[C@@H](O)[C@H]2O)cc1; experiment: as §3; summary of the method: as §4
[19] = substrate: Cc1cc(C)c(CSc2ncnc3c2ncn3[C@@H]2O[C@H](CO)[C@@H](O)[C@H]2O)c(C)c1; experiment: as §3; summary of the method: as §4
[20] = substrate: Cc1ccc(CSc2ncnc3c2ncn3[C@@H]2O[C@H](CO)[C@@H](O)[C@H]2O)cc1; experiment: as §3; summary of the method: as §4
[21] = substrate: Cc1cccc(CSc2ncnc3c2ncn3[C@@H]2O[C@H](CO)[C@@H](O)[C@H]2O)c1; experiment: as §3; summary of the method: as §4
[22] = substrate: Cc1ccccc1CSc1ncnc2c1ncn2[C@@H]1O[C@H](CO)[C@@H](O)[C@H]1O; experiment: as §3; summary of the method: as §4
[23] = substrate: N#Cc1ccc(CSc2ncnc3c2ncn3[C@@H]2O[C@H](CO)[C@@H](O)[C@H]2O)cc1; experiment: as §3; summary of the method: as §4
[24] = substrate: Nc1ncnc2c1ncn2[C@@H]1O[C@H](CO)[C@@H](O)[C@H]1O; experiment: as §3; summary of the method: as §4
[25] = substrate: O=[N+]([O-])c1ccc(CSc2ncnc3c2ncn3[C@@H]2O[C@H](CO)[C@@H](O)[C@H]2O)cc1; experiment: as §3; summary of the method: as §4
[26] = substrate: O=[N+]([O-])c1cccc(CSc2ncnc3c2ncn3[C@@H]2O[C@H](CO)[C@@H](O)[C@H]2O)c1; experiment: as §3; summary of the method: as §4
[27] = substrate: OC[C@H]1O[C@@H](n2cnc3c(SCc4c(F)cccc4Cl)ncnc32)[C@H](O)[C@@H]1O; experiment: as §3; summary of the method: as §4
[28] = substrate: OC[C@H]1O[C@@H](n2cnc3c(SCc4ccc(Br)cc4)ncnc32)[C@H](O)[C@@H]1O; experiment: as §3; summary of the method: as §4
[29] = substrate: OC[C@H]1O[C@@H](n2cnc3c(SCc4ccc(Cl)c(Cl)c4)ncnc32)[C@H](O)[C@@H]1O; experiment: as §3; summary of the method: as §4
[30] = substrate: OC[C@H]1O[C@@H](n2cnc3c(SCc4ccc(Cl)cc4)ncnc32)[C@H](O)[C@@H]1O; experiment: as §3; summary of the method: as §4
[31] = substrate: OC[C@H]1O[C@@H](n2cnc3c(SCc4ccc(Cl)cc4Cl)ncnc32)[C@H](O)[C@@H]1O; experiment: as §3; summary of the method: as §4
[32] = substrate: OC[C@H]1O[C@@H](n2cnc3c(SCc4ccc(F)cc4)ncnc32)[C@H](O)[C@@H]1O; experiment: as §3; summary of the method: as §4
[33] = substrate: OC[C@H]1O[C@@H](n2cnc3c(SCc4ccc(OC(F)(F)F)cc4)ncnc32)[C@H](O)[C@@H]1O; experiment: as §3; summary of the method: as §4
[34] = substrate: OC[C@H]1O[C@@H](n2cnc3c(SCc4cccc(C(F)(F)F)c4)ncnc32)[C@H](O)[C@@H]1O; experiment: as §3; summary of the method: as §4
[35] = substrate: OC[C@H]1O[C@@H](n2cnc3c(SCc4ccccc4)ncnc32)[C@H](O)[C@@H]1O; experiment: as §3; summary of the method: as §4
[36] = substrate: OC[C@H]1O[C@@H](n2cnc3c(SCc4ccccc4Cl)ncnc32)[C@H](O)[C@@H]1O; experiment: as §3; summary of the method: as §4

Molecule: OC[C@H]1O[C@@H](n2cnc3c(SCc4ccc(Cl)cc4Cl)ncnc32)[C@H](O)[C@@H]1O
- viability at 25 µM [1]: 94%
- viability at 5 µM [2]: 98.1%
- viability at 50 µM [3]: 99.5%
- Survival [4]: 100%
- viability at 10 µM [5]: 99.2%
- Survival (Toxoplasma gondii [6]): 100%
- survival at 10 µM (Toxoplasma gondii [7]): 100%
- survival at 25 µM (Toxoplasma gondii [8]): 100%
- survival at 5 µM (Toxoplasma gondii [9]): 100%
- survival at 50 µM (Toxoplasma gondii [10]): 100%
- Survival (Toxoplasma gondii [11]): 100%
- survival at 10 µM (Toxoplasma gondii [12]): 79.1%
- survival at 25 µM (Toxoplasma gondii [13]): 34.5%
- survival at 5 µM (Toxoplasma gondii [14]): 94.8%
- survival at 50 µM (Toxoplasma gondii [15]): 0%

Molecule: CCc1nc(N)nc(N)c1-c1ccc(Cl)cc1 [PYRIMETHAMINE]
- viability at 25 µM [1]: 100%
- viability at 5 µM [2]: 100%
- viability at 50 µM [3]: 100%
- Survival [4]: 100%
- viability at 10 µM [5]: 98.8%
- Survival (Toxoplasma gondii [11]): 100%
- survival at 10 µM (Toxoplasma gondii [12]): 36.3%
- survival at 25 µM (Toxoplasma gondii [13]): 11.8%
- survival at 5 µM (Toxoplasma gondii [14]): 53.8%
- survival at 50 µM (Toxoplasma gondii [15]): 6.9%

Molecule: CC(C)(C)c1ccc(CSc2ncnc3c2ncn3[C@@H]2O[C@H](CO)[C@@H](O)[C@H]2O)cc1
- viability at 25 µM [1]: 100%
- viability at 5 µM [2]: 97.4%
- viability at 50 µM [3]: 99.7%
- Survival [4]: 100%
- viability at 10 µM [5]: 100%
- Survival (Toxoplasma gondii [6]): 100%
- survival at 10 µM (Toxoplasma gondii [7]): 100%
- survival at 25 µM (Toxoplasma gondii [8]): 100%
- survival at 5 µM (Toxoplasma gondii [9]): 100%
- survival at 50 µM (Toxoplasma gondii [10]): 100%
- Survival (Toxoplasma gondii [11]): 100%
- survival at 10 µM (Toxoplasma gondii [12]): 71.7%
- survival at 25 µM (Toxoplasma gondii [13]): 47.2%
- survival at 5 µM (Toxoplasma gondii [14]): 83.3%
- survival at 50 µM (Toxoplasma gondii [15]): 12.2%

Molecule: Nc1ccc(S(=O)(=O)Nc2ncccn2)cc1 [SULFADIAZINE]
- viability at 25 µM [1]: 99.8%
- viability at 5 µM [2]: 98.2%
- viability at 50 µM [3]: 100%
- Survival [4]: 100%
- viability at 10 µM [5]: 99.7%
- Survival (Toxoplasma gondii [11]): 100%
- survival at 10 µM (Toxoplasma gondii [12]): 64.5%
- survival at 25 µM (Toxoplasma gondii [13]): 59.2%
- survival at 5 µM (Toxoplasma gondii [14]): 75.7%
- survival at 50 µM (Toxoplasma gondii [15]): 46.6%

Molecule: OC[C@H]1O[C@@H](n2cnc3c(SCc4ccc(OC(F)(F)F)cc4)ncnc32)[C@H](O)[C@@H]1O
- viability at 25 µM [1]: 97.4%
- viability at 5 µM [2]: 100%
- viability at 50 µM [3]: 98.6%
- Survival [4]: 100%
- viability at 10 µM [5]: 99.9%
- Survival (Toxoplasma gondii [6]): 100%
- survival at 10 µM (Toxoplasma gondii [7]): 100%
- survival at 25 µM (Toxoplasma gondii [8]): 97.6%
- survival at 5 µM (Toxoplasma gondii [9]): 100%
- survival at 50 µM (Toxoplasma gondii [10]): 95.1%
- Survival (Toxoplasma gondii [11]): 100%
- survival at 10 µM (Toxoplasma gondii [12]): 64.9%
- survival at 25 µM (Toxoplasma gondii [13]): 54.5%
- survival at 5 µM (Toxoplasma gondii [14]): 93.1%
- survival at 50 µM (Toxoplasma gondii [15]): 44%

B1: Adenosine kinase (Toxoplasma gondii), Q9TVW2 (protein)
chain: MAVDSSNSATGPMRVFAIGNPILDLVAEVPSSFLDEFFLKRGDATLATPEQMRIYSTLDQFNPTSLPGGSALNSVRVVQKLLRKPGSAGYMGAIGDDPRGQVLKELCDKEGLATRFMVAPGQSTGVCAVLINEKERTLCTHLGACGSFRLPEDWTTFASGALIFYATAYTLTATPKNALEVAGYAHGIPNAIFTLNLSAPFCVELYKDAMQSLLLHTNILFGNEEEFAHLAKVHNLVAAEKTALSTANKEHAVEVCTGALRLLTAGQNTGATKLVVMTRGHNPVIAAEQTADGTVVVHEVGVPVVAAEKIVDTNGAGDAFVGGFLYALSQGKTVKQCIMCGNACAQDVIQHVGFSLSFTSLPC
- Km [16]: 113 µM
- Km [17]: 96.1 µM
- Km [18]: 2.6 µM
- Km [19]: 150 µM
- Km [20]: 3.3 µM
- Km [21]: 1.3 µM
- Km [22]: 1.5 µM
- Km [23]: 0.9 µM
- Km [24]: 2.4 µM
- Km [25]: 1.1 µM
- Km [26]: 3 µM
- Km [27]: 37.7 µM
- Km [28]: 7.5 µM
- Km [29]: 2.5 µM
- Km [30]: 2.1 µM
- Km [31]: 0.7 µM
- Km [32]: 1.2 µM
- Km [33]: 141 µM
- Km [34]: 2.9 µM
- Km [35]: 2.4 µM
- Km [36]: 1.4 µM
